Data set [1] concerns the target T1, Nitric oxide synthase, inducible (Mus musculus) (UniProt P29477).
T1 sequence (whole entry): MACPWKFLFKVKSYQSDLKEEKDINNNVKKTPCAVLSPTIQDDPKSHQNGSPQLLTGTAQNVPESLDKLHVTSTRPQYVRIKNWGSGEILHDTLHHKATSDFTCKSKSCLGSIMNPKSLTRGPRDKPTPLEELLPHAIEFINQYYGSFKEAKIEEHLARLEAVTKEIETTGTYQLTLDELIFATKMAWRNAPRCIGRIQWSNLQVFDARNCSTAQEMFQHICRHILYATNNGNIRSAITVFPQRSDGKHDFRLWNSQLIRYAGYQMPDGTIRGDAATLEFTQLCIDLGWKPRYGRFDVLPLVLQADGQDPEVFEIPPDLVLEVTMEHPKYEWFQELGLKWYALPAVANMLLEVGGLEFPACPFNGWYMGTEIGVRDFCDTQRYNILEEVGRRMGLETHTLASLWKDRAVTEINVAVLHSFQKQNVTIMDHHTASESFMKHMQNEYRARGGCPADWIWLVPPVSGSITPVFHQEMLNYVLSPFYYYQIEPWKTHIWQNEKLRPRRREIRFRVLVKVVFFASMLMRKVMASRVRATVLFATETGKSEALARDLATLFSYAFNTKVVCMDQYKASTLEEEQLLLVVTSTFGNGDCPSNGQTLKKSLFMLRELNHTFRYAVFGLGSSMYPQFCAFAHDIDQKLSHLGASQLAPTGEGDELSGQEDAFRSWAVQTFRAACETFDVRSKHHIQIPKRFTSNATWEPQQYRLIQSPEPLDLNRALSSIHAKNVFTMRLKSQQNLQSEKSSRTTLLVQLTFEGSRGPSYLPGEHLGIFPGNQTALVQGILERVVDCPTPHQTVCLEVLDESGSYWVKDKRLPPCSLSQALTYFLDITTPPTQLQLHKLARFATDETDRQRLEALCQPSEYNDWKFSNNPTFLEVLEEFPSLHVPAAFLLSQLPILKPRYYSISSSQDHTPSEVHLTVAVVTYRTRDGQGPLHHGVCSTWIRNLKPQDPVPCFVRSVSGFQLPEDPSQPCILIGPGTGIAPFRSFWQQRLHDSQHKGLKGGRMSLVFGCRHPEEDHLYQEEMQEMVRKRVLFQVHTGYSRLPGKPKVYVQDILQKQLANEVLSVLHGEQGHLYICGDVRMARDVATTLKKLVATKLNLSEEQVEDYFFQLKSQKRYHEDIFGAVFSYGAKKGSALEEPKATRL
The experiment in a line: Inhibition of mouse recombinant iNOS expressed in Escherichia coli assessed as NADPH consumption at 100 uM after 2 mins by spectrophotometry. In a few lines:
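Murine iNOS from E. coli (15–50 nM final) in 50 mM Hepes pH 7.4 with 5 mM DTT, 100 µM CaCl2, 200 µM NADPH, 10 µM H4B, 100 µM L-arginine and 100 µM compound. Cofactors and compound preincubated 2 min at 37 °C, enzyme added, and A340 followed for 3 min (ε 6.2 mM-1 cm-1). Given as % of 1% DMSO control NADPH oxidase rate.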

In data set [2] the target is Nitric oxide synthase 1 (Rattus norvegicus) (UniProt P29476). The data set is described as follows: Inhibition of rat recombinant nNOS expressed in Saccharomyces cerevisiae assessed as conversion of [gamma-14C]L-arginine to [14C]L-citrulline at 100 uM by radioactive assay relative to control. Set-up: scale not given: the % may be the effect or the level left. In a few lines:
(§1)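 Purified enzymes: rat nNOS from S. cerevisiae, murine iNOS and bovine eNOS from E. coli. Reaction 5 min at 37 °C in 50 mM Hepes pH 7.4 with DTT, 1 mM NADPH, H4B, FAD, FMN, [14C]L-arginine (2.5 µM L-arginine) and 100 µM compound in 1% DMSO. nNOS/eNOS also got 1 mM CaCl2 and CaM, which iNOS lacked. [14C]citrulline isolated on Dowex and counted by scintillation; % of DMSO control, n=3.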

Data set [3] addresses T1, Nitric oxide synthase, inducible (Mus musculus). The data set is described as follows: Inhibition of mouse iNOS expressed in insect Sf9 cells assessed as residual activity at 100 uM by Griess assay relative to control. In a few lines:
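Murine iNOS produced in Sf9 insect cells. Buffer: 50 mM triethanolamine pH 7.5, 1 mM CHAPS, 10 mM 2-mercaptoethanol, 0.5 mM EDTA. Additions: 1 mM Mg2+, 5 µM FAD, 5 µM FMN, 0.5 mM NADPH, 10 µM H4B, 10 µg/ml CaM, 1 mM L-arginine. Compound at 100 µM final, 37 °C for 20 min. NADPH removed with LDH/pyruvate, then Griess read at 543 nm. Values are % of 1% DMSO control, 5 experiments.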

For data set [4] the target is unchanged. The data set is described as follows: Inhibition of iNOS in LPS and IFN-gamma-stimulated mouse RAW264.7 cells assessed as inhibition of nitrite accumulation at 100 uM after 15 hrs by Griess assay. The class given is cell-based. In a few lines: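 RAW 264.7 macrophages seeded at 100,000 cells/well in RPMI 1640 with 5% FCS and grown 24 h. Stimulated with 40 U/ml γ-IFN and 50 ng/ml LPS, with compound at 100 µM in 1% DMSO, for 15 h at 37 °C. Supernatant nitrite measured with Griess reagent at 550 nm against an NaNO2 calibration; 6–8 determinations.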

The target of data set [5] is T2, Nitric oxide synthase 3 (Bos taurus) (UniProt P29473).
T2 sequence (whole entry): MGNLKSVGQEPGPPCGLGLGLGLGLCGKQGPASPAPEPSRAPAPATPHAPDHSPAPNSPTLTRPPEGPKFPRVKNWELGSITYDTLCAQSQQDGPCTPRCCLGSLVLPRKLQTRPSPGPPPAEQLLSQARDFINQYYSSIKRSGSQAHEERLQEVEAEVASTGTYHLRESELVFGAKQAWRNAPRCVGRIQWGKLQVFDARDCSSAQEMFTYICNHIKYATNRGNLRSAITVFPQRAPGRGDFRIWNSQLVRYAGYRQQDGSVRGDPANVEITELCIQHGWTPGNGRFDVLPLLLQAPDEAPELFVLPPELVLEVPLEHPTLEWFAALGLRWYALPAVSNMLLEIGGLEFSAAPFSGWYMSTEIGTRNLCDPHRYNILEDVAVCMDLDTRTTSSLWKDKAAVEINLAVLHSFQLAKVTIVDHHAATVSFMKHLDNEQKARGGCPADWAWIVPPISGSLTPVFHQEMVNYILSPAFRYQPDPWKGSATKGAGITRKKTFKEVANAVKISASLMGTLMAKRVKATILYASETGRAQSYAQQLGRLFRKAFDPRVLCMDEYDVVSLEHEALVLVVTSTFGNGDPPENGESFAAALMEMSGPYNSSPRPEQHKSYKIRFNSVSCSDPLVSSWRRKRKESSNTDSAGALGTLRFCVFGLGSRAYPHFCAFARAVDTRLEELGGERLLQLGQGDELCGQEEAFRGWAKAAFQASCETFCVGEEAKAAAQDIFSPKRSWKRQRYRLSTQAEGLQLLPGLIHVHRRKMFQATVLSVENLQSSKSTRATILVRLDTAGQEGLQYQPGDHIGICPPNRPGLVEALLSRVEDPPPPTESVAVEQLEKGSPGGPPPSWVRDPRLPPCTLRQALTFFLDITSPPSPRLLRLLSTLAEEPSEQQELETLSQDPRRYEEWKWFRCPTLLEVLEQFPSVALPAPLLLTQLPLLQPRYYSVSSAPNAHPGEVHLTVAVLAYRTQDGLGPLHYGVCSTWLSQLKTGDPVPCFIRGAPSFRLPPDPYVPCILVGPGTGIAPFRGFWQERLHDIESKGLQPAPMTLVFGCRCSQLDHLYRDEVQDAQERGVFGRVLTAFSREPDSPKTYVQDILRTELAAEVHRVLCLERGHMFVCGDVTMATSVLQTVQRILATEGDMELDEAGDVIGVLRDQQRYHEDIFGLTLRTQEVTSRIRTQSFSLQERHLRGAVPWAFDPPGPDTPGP
The data set is described as follows: Inhibition of bovine eNOS expressed in insect Sf9 cells assessed as residual activity at 100 uM by Griess assay relative to control. In a few lines:
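Bovine eNOS from Sf9 cells. Reaction: triethanolamine buffer pH 7.5, 0.5 mM Ca2+, 10 µg/ml CaM, 10 µM H4B, FAD, FMN, 0.5 mM NADPH, 1 mM L-arginine, with 100 µM compound, 20 min at 37 °C. After NADPH removal by LDH/pyruvate, nitrite measured by Griess at 543 nm. Expressed as % residual activity versus 1% DMSO control, 5 experiments.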

Data set [6] addresses T2, Nitric oxide synthase 3 (Bos taurus). The data set is described as follows: Inhibition of bovine recombinant eNOS expressed in Escherichia coli assessed as conversion of [gamma-14C]L-arginine to [14C]L-citrulline at 100 uM by radioactive assay relative to control. Set-up: scale not given: the % may be the effect or the level left. In a few lines:
as §1

Data set [7] addresses T1, Nitric oxide synthase, inducible (Mus musculus). The data set is described as follows: Inhibition of mouse recombinant iNOS expressed in Escherichia coli assessed as conversion of [gamma-14C]L-arginine to [14C]L-citrulline at 100 uM by radioactive assay relative to control. Set-up: scale not given: the % may be the effect or the level left. In a few lines:
as §1

Data set [8] concerns RAW264.7. The data set is described as follows: Cytotoxicity against mouse RAW264.7 cells at 100 uM. It counts as cell-based. The following applies: raw264.7, 100 µM.
Data set [9] in a line: Lipophilicity, log D at pH 7.4 by HPLC method. To be noted: buffer.
For data set [10], the target named is T3, Nitric oxide synthase 3 (Homo sapiens) (UniProt P29474).
T3 sequence (whole entry): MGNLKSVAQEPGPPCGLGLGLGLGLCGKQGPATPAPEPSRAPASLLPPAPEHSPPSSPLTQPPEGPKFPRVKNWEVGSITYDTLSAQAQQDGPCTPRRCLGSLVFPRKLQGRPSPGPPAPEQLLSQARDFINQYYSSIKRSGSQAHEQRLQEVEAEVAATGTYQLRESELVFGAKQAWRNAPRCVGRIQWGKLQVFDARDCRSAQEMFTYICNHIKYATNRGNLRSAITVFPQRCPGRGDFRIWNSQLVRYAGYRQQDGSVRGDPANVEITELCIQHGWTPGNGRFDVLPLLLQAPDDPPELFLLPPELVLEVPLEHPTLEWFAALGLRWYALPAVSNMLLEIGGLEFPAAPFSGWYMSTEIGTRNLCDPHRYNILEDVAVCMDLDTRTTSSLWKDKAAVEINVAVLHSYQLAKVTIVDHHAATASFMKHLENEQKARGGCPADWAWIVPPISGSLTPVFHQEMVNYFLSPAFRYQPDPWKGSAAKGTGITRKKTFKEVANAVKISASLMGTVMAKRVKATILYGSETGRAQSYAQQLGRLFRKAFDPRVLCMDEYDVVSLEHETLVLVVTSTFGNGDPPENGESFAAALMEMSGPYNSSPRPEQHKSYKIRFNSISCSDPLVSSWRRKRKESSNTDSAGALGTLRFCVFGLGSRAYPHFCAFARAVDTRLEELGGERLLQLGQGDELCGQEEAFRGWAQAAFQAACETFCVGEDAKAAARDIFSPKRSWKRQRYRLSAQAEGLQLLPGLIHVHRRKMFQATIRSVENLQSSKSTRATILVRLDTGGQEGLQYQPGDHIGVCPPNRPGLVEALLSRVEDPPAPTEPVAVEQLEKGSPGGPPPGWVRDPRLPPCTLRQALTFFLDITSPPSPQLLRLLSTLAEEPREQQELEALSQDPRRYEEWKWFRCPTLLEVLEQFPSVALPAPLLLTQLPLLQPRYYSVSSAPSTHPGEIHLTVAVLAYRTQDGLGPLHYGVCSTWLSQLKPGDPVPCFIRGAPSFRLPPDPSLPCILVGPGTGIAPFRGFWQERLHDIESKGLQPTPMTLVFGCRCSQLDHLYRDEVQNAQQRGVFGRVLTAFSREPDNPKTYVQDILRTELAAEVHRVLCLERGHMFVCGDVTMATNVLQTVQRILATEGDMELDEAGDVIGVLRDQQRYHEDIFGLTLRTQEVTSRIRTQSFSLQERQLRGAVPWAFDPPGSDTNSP
The experiment in a line: Inhibition of human eNOS assessed as residual activity at 100 uM by Griess assay relative to control. In a few lines: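 Human eNOS expressed in Pichia pastoris. Incubated 20 min at 37 °C in triethanolamine pH 7.5 with 0.5 mM Ca2+, CaM, H4B 10 µM, FAD/FMN 5 µM, NADPH 0.5 mM, L-arginine 1 mM and compound at 100 µM final. Nitrite read by Griess (543 nm) after LDH/pyruvate NADPH removal; % of 1% DMSO control from 5 experiments.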

Data set [11] deals with Nitric oxide synthase, inducible (Homo sapiens) (UniProt P35228). The experiment in a line: Inhibition of human iNOS expressed in insect Sf9 cells assessed as residual activity at 100 uM by Griess assay relative to control. In a few lines:
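Human iNOS made in Sf9 cells, incubated at 37 °C for 20 min in 50 mM triethanolamine pH 7.5 with 1 mM Mg2+, FAD/FMN 5 µM each, 0.5 mM NADPH, 10 µM H4B, CaM and 1 mM L-arginine. Compound 100 µM final. NADPH cleared with lactate dehydrogenase/pyruvate before Griess reaction (543 nm). Residual activity relative to 1% DMSO control; mean of 5 experiments.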

The text below walks through data of ChEMBL document CHEMBL1152488, “Synthesis and evaluation of pyrido[1,2-a]pyrimidines as inhibitors of nitric oxide synthases” (Eur J Med Chem, 2009).

Sequence of Nitric oxide synthase 1 (Rattus norvegicus) (P29476 whole entry): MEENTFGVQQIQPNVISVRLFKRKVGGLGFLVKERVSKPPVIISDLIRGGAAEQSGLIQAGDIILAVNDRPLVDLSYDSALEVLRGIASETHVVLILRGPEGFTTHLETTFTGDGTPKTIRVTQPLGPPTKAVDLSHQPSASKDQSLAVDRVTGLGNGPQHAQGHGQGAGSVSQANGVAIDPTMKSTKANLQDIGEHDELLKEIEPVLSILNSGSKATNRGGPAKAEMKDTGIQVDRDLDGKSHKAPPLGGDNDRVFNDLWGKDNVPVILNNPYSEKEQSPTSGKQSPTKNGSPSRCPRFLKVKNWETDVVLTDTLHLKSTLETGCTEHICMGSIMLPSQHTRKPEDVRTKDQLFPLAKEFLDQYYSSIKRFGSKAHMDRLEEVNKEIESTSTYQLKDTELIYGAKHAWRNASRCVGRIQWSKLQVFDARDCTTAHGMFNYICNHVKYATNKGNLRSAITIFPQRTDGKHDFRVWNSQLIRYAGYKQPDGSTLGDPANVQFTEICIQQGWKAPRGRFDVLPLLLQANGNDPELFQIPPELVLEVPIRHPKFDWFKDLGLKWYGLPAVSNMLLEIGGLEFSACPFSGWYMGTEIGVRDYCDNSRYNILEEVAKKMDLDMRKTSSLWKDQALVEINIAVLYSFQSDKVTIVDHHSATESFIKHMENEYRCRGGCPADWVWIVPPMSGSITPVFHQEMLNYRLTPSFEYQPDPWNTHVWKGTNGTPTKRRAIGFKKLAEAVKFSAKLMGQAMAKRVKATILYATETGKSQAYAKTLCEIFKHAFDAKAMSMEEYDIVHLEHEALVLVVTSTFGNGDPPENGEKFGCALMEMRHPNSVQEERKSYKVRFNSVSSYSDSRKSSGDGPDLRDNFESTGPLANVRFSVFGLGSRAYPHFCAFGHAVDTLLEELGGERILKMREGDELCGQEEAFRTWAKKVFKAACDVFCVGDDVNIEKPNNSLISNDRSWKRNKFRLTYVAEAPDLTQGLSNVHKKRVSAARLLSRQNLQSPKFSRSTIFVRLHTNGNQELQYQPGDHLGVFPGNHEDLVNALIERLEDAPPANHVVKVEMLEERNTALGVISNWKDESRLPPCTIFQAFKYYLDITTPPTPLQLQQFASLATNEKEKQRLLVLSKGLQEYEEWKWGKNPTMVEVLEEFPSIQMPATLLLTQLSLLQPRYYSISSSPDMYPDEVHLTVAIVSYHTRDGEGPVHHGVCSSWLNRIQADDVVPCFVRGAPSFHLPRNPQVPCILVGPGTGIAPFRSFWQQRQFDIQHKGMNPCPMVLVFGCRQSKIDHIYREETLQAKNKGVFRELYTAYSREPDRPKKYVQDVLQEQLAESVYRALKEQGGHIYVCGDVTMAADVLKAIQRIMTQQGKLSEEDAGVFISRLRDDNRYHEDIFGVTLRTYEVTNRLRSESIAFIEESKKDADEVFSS
Sequence of Nitric oxide synthase, inducible (Homo sapiens) (P35228 whole entry): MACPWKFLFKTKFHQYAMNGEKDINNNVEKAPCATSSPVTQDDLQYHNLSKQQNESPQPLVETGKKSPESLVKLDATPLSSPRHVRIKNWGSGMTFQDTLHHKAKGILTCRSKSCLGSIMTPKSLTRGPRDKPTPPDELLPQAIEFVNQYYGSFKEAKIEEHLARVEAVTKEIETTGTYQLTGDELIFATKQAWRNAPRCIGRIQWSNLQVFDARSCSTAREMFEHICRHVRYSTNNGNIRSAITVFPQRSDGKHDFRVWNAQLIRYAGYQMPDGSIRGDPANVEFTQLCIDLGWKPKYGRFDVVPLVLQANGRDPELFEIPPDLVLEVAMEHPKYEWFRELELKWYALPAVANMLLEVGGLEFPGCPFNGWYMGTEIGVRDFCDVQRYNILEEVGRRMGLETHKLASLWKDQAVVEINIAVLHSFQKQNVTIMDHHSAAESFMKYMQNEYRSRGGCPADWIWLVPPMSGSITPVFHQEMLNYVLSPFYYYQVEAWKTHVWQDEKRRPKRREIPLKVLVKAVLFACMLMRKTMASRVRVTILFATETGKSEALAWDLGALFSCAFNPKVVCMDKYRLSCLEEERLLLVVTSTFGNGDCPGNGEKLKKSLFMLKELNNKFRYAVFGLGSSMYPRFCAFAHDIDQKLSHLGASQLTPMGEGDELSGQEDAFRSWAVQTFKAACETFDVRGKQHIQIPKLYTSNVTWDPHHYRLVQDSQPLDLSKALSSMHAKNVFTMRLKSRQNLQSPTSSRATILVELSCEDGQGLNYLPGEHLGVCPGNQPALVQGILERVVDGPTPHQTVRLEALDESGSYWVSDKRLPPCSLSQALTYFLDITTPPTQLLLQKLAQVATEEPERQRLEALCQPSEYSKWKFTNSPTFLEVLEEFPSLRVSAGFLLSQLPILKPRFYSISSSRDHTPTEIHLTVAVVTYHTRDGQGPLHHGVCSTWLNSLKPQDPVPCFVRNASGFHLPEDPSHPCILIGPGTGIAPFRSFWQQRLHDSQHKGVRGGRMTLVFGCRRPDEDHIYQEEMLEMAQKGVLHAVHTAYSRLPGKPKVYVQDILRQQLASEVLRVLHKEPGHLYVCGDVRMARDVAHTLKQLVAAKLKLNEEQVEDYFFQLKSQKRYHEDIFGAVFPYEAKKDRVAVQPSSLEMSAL

For the compound `COc1ccc(C(=O)C2CN=C3C(C)=CC=CN3C2)cc1OC` (stereo unspecified), the Remaining NADPH oxidation rate (% of DMSO control) in data set [1] came out at 89%. Further, the Activity was 48% in data set [2]; 102% in data set [3]; 95% in data set [5]; 94% in data set [6]; 96% in data set [7]; “Non-toxic” in data set [8]. Also, the inhibition in data set [4] was determined as 67%.
In data set [9], `CC1=CC=CC2=NCC(C(=O)c3ccc(-c4ccc(Br)cc4)cc3)CN12.[O-][Cl+3]([O-])([O-])O` (stereo unspecified) showed a log distribution coefficient (logD) of 2.8. In addition, the Activity in data set [10] was 84%; in [11], 106%; in data set [8] it was “Non-toxic”. The inhibition in [4] was 98%.
In the case of `Cc1ccc(C(=O)C2CN=C3C=CC=CN3C2)cc1.[O-][Cl+3]([O-])([O-])O` (stereo unspecified), the Remaining NADPH oxidation rate (% of DMSO control) in [1] is 91%. The Activity was 92% in data set [2]; 86% in [3]; 94% in [5]; 100% in data set [6]; 100% in [7]; “Non-toxic” in data set [8]. The inhibition in [4] came to 60%.
